Measurements taken from ChEMBL document CHEMBL1125645, “Specific bradycardic agents. 2. Heteroaromatic modifications in the side chain of specific bradycardic benzazepinones: chemistry, pharmacology, and structure-activity relationships” (1991).
The source made the active and inactive calls. The rule behind the calls is not given here.

Experiments:
Rattus norvegicus [1] = assay: Bradycardic activity was evaluated in an anesthetized rat model as percent heart rate(beats/min) reduction 20 min after iv injection of 5 mg/kg; assay type: functional
Procedure, shortened: (§1)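 Male Chbb:THOM rats, 200-250 g, anesthetized with pentobarbital sodium 50 mg/kg ip, with the trachea cannulated and artificial respiration given. Heart rate was recorded continuously by an ECG-triggered beat-to-beat tachograph before and at 5 and 20 min after a single iv injection of 5 mg/kg. Values are % change from pre-dose, reported ± SEM.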

Rattus norvegicus [2] = assay: Hypotensive activity was evaluated in an anesthetized rat model as percent mean aortic blood pressure(mm hg) reduction 5 min after iv injection of 5 mg/kg of the compound; NA=Not active; assay type: functional, organism-based; set-up: dose 5 mg/kg; settings: Artery
Procedure, shortened: (§2)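 In pentobarbital-anesthetized (50 mg/kg ip), artificially ventilated male Chbb:THOM rats (200-250 g), mean aortic pressure was measured through a carotid artery cannula connected to an electromechanical transducer. Readings were taken before and 5 min after 5 mg/kg iv. Values are % change from baseline, ± SEM.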

Rattus norvegicus [3] = assay: Bradycardic activity was evaluated in an anesthetized rat model as percent heart rate(beats/min) reduction 5 min after iv injection of 5 mg/kg; assay type: functional; procedure, shortened: as §1
Rattus norvegicus [4] = organism: Rattus norvegicus; assay: Delta HR ratio measured as the ratio of delta HR(20 min)/delta HR (5 min); assay type: functional
Procedure, shortened: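 Duration-of-action index: the % heart-rate reduction at 20 min divided by that at 5 min after 5 mg/kg iv. Rats were male Chbb:THOM, pentobarbital-anesthetized and ventilated, with heart rate taken from an ECG-triggered tachograph.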

Rattus norvegicus [5] = assay: Hypotensive activity was evaluated in an anesthetized rat model as percent mean aortic blood pressure(mm hg) reduction 5 min after iv injection of 5 mg/kg; assay type: functional, Artery; procedure, shortened: as §2
Rattus norvegicus [6] = organism: Rattus norvegicus; assay: Ratio of heart rate reduction to mean arterial blood pressure reduction; assay type: functional
Procedure, shortened: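 Selectivity parameter S: the % heart-rate reduction divided by the % mean arterial pressure reduction, both read 5 min after 5 mg/kg iv in anesthetized, ventilated male Chbb:THOM rats. Heart rate came from an ECG-triggered tachograph and pressure from a carotid cannula.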

Rattus norvegicus [7] = assay: Bradycardic activity was evaluated in an anesthetized rat model as percent heart rate(beats/min) reduction 20 min after iv injection of 5 mg/kg of the compound; NA=Not active; assay type: functional, organism-based; set-up: dose 5 mg/kg; procedure, shortened: as §1
Rattus norvegicus [8] = assay: Bradycardic activity was evaluated in an anesthetized rat model as percent heart rate(beats/min) reduction 5 min after iv injection of 5 mg/kg of the compound; NA=Not active; assay type: functional, organism-based; set-up: dose 5 mg/kg; procedure, shortened: as §1

SMILES | Delta HR (Rattus norvegicus [1]) [%] | Delta MAP (Rattus norvegicus [2]) | Delta HR (Rattus norvegicus [3]) [%] | Ratio (Rattus norvegicus [4]) | Delta MAP (Rattus norvegicus [5]) [%] | Selectivity (Rattus norvegicus [6]) | Delta HR (Rattus norvegicus [7]) | Delta HR (Rattus norvegicus [8])
COc1cc2c(cc1OC)CC(=O)N(CCCN(C)CCc1ccncc1)CC2 | -21 | inactive | -10 | 2.1 | – | – | – | –
COc1cc2c(cc1OC)CC(=O)N(CCCN(C)CCc1cc(C)sc1C)CC2 | -40 | – | -61 | 0.65 | -36 | 1.7 | – | –
COc1cc2c(cc1OC)CC(=O)N(CCCN(C)CCCc1cccs1)CC2 | -19 | – | -40 | 0.48 | -20 | 2 | – | –
COc1cc2c(cc1OC)CC(=O)N(CCCN(C)CCc1cccs1)CC2 | -16 | – | -28 | 0.56 | -34 | 0.82 | – | –
COc1cc2c(cc1OC)CC(=O)N(CCCN(C)CCc1c[nH]c3ccc(O)cc13)CC2 | -24 | – | -49 | 0.49 | -27 | 1.8 | – | –
COc1cc2c(cc1OC)CC(=O)N(CCCN(C)CCc1c[nH]c3ccc(Br)cc13)CC2 | -27 | – | -33 | 0.82 | -34 | 0.98 | – | –
COc1cc2c(cc1OC)CC(=O)N(CCCN(C)CCc1csc3cc(O)ccc13)CC2 | -37 | – | -50 | 0.74 | -29 | 1.7 | – | –
COc1cc2c(cc1OC)CC(=O)N(CCCN(C)CCc1ccsc1)CC2 | -19 | inactive | -24 | 0.79 | – | – | – | –
COc1cc2c(cc1OC)CC(=O)N(CCCN(C)CCCCCCc1cccs1)CC2 | -21 | – | -53 | 0.4 | -26 | 2 | – | –
COc1cc2c(cc1OC)CC(=O)N(CCCN(C)CCCCCc1cccs1)CC2 | -36 | – | -68 | 0.53 | -15 | 4.4 | – | –
COc1cc2c(cc1OC)CC(=O)N(CCCN(C)CCc1c[nH]c3ccccc13)CC2 | -36 | – | -50 | 0.73 | -23 | 2.2 | – | –
COc1cc2c(cc1OC)CC(=O)N(CCCN(C)CCn1cnc3ccccc31)CC2 | -15 | inactive | -10 | 1.5 | – | – | – | –
COc1cc2c(cc1OC)CC(=O)N(CCCN(C)Cc1cccnc1)CC2 | – | inactive | – | – | – | – | inactive | inactive
COc1cc2c(cc1OC)CC(=O)N(CCCN(C)CCc1csc3cc(OS(C)(=O)=O)ccc13)CC2 | -40 | – | -50 | 0.8 | -21 | 2.4 | – | –
COc1cc2c(cc1OC)CC(=O)N(CCCN(C)CCc1coc3cccc(OC)c13)CC2 | -14 | – | -31 | 0.45 | -8 | 3.9 | – | –
COc1ccc2c(CCN(C)CCCN3CCc4cc(OC)c(OC)cc4CC3=O)coc2c1 | -34 | – | -59 | 0.58 | -35 | 1.7 | – | –
COc1cc2c(cc1OC)CC(=O)N(CCCN(C)CCc1csc3c1CCCC3)CC2 | -55 | – | -69 | 0.8 | -43 | 1.6 | – | –
COc1cc2c(cc1OC)CC(=O)N(CCCN(C)CCc1cccn1C)CC2 | -18 | – | -30 | 0.59 | -18 | 1.7 | – | –
COc1cc2c(cc1OC)CC(=O)N(CCCN(C)CCCCc1cccs1)CC2 | -24 | – | -61 | 0.39 | -2 | 2.3 | – | –
COc1cc2c(cc1OC)CC(=O)N(CCCN(C)CCc1c[nH]c3ccc(OCc4ccccc4)cc13)CC2 | -46 | – | -49 | 0.93 | -45 | 1.1 | – | –
COc1cc2c(cc1OC)CC(=O)N(CCCN(C)CCc1csc3ccc(Br)cc13)CC2 | -17 | – | -50 | 0.34 | -41 | 1.2 | – | –
